Assay outcomes from PubChem.
RGS4 pot = RGS4 potentiators or activators, primary screen, cell-based, HEK293 M3R inducible RGS4, calcium flux; carbachol calcium flux Fluo4; active compounds read low; B-score at 10 µM; 0.92% of 310,000 active; AID 463111, 2010;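 active means B-score of the integrated calcium signal more than 4 SD below the library mean, with starting fluorescence not abnormally high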;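 further: negative B-score means reduced calcium response which marks RGS4 activation or potentiation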
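Assay system: Inducible-RGS4 HEK293 cells carrying M3 receptor | Schedule: Compound preincubation 20 min at room temperature before agonist | Signal: Kinetic calcium fluorescence imaging with Fluo4-AM dye, 2 µM | Read-out basis: B score from integrated fluorescence ratio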
MrgX1 antag = antagonists of human MrgX1 receptor, primary screen, HEK293 cells, Fluo-4 calcium flux | Mas-related G-protein coupled receptor member X1 (Homo sapiens), Q96LB2 | B-score at 10 µM | 1.3% of 310,000 active | BAM8-22 antagonism; active compounds read low | AID 588676, 2011;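 active means calcium-response B-score plate-corrected more than 3 library SD below zero, starting fluorescence within 5 deviations, no agonist response on first addition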;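 further: peak minus trough fluorescence over baseline after final BAM8-22 challenge near maximal dose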
Target sequence (Q96LB2 whole entry, looked up): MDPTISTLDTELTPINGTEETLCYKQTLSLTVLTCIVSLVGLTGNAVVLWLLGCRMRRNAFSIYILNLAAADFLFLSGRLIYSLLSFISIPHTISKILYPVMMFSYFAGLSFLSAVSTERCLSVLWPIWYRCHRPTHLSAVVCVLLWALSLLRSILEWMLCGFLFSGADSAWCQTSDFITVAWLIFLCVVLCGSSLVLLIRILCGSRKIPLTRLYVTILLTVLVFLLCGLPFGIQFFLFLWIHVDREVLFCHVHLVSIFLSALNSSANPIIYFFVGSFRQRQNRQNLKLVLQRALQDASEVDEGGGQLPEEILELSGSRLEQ
MrgX1 allo act = positive allosteric modulators of MrgX1, primary screen, HEK293 cells, Fluo-4 calcium flux. Mas-related G-protein coupled receptor member X1 (Homo sapiens), Q96LB2. FDSS; active compounds read high. B-score at 10 µM. 0.63% of 310,000 active;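 active means plate-corrected calcium response at least 3 library SD above typical, normal starting fluorescence, not activating the receptor alone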;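 further: compound read alongside a low EC10 to EC30 dose of BAM8-22 agonist; peak minus trough fluorescence over baseline measured at the second addition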
RGS4 block = RGS4 inhibitors, primary screen, cell-based, HEK293 M3R inducible RGS4, calcium flux. Fluo-4 calcium flux; active compounds read high; triggered by carbachol at its EC20. B-score at 10 µM. 0.45% of 310,000 active. AID 463165, 2010;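 active means B-score, a plate-corrected calcium signal, over three deviations above library mean, with baseline fluorescence within five deviations of library mean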;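 further: RGS4 expression induced by doxycycline in cells with stable M3 receptor; B-score is computed from the integrated fluorescence ratio over baseline after carbachol; higher B-score means a larger calcium signal and so more RGS4 inhibition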
Target sequence (P49798 whole entry, looked up): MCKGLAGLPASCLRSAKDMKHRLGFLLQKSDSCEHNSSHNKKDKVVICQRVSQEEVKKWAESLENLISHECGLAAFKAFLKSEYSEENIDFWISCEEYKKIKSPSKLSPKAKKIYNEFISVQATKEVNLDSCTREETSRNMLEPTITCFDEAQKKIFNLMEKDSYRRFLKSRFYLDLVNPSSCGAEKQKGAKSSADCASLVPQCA
MrgX1 agonist = agonists of human MrgX1 receptor, primary screen, HEK293 cells, Fluo-4 calcium flux | Mas-related G-protein coupled receptor member X1 (Homo sapiens), Q96LB2 | Fluo-4 calcium fluorescence, agonist mode; active compounds read high | B-score at 10 µM | 0.44% of 310,000 active | AID 588627, 2011;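 active means calcium response B-score plate-corrected fluorescence ratio at least 3 library SD, with starting fluorescence B-score inside 5 SD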
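Material – MrgX1-expressing HEK293 cells · Input – 15,000 cells seeded per well · Dosing – compound as first of three additions · Times – overnight seeding, then 1 h dark dye loading · Measured by – kinetic Fluo-4 NW fluorescence of intracellular calcium · Read-out – B-scored fluorescence response ratio · Benchmarks – positive and negative control wells on each plate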
* hit, by the source's call; i = inactive; . = not tested or not shown. In the library only some 3.5% were active in any assay of this set; here they are far more common.

SMILES | RGS4 pot | MrgX1 antag | MrgX1 allo act | RGS4 block | MrgX1 agonist
Nc1cc2c3c(cccc3c1)C(=O)N(CCN1CCCC1)C2=O | i | -4.7* | i | i | i
Cc1ccc(C)c(S(=O)(=O)N2CCCC2CNC(=O)C(=O)NCCc2ccco2)c1 (stereo not given) | i | i | i | i | i
CC(C)CC(O)C1CCN(C(=O)CCc2nnc(-c3ccccc3)o2)CC1 (stereo not given) | i | i | i | i | i
Cc1nn(-c2ccccc2)c2c1C(c1ccc([N+](=O)[O-])cc1)N1C(=N2)C(=O)Nc2ccccc21 (stereo not given) | -9* | i | i | i | i
Cn1c(SCC(=O)N=Nc2c(O)[nH]c3ccccc23)nc2ccccc21 | i | i | i | i | i
Cc1ccc(C(=O)OCCOc2cccc(Cl)c2)cc1S(=O)(=O)N1CCOCC1 | i | i | i | i | i
COc1cccc(-c2cc(C(=O)N3CCN(C(=O)c4ccco4)CC3)on2)c1 | i | i | i | i | i
O=C(CNS(=O)(=O)c1cccc(Br)c1)NCC1CCCCC1 | i | i | i | i | i
COc1cccc(C(C(=O)NCc2ccco2)N(Cc2ccco2)C(=O)Cn2nnc3ccccc32)c1 (stereo not given) | -7.2* | i | i | i | i
O=C(CCSc1ccc(Br)cc1)Nc1cccnc1 | i | i | i | i | i
COc1ccc(S(=O)(=O)NCC2CCC(C(=O)O)CC2)cc1 (stereo not given) | i | i | i | i | i
CCC(Oc1ccc2c(=O)c(-c3ccccc3OC)coc2c1)C(=O)OCc1ccccc1 (stereo not given) | -7.6* | i | i | i | i
COc1ccc(CCN2C(=NC(=O)CC(C)C)SC3CS(=O)(=O)CC32)cc1OC (stereo not given) | i | i | i | i | i
COC(=O)c1cc(S(=O)(=O)NCc2ccc(Br)cc2)c[nH]1 | i | i | i | i | i
CCOC(=O)CC1C(=O)NCCN1c1nc2ccc(C)cn2c(=O)c1/C=C1\SC(=S)N(C(C)CC)C1=O (stereo not given) | i | i | i | i | 108*
CCN(C(=O)COC(=O)c1cccs1)c1c(N)n(Cc2ccccc2)c(=O)[nH]c1=O | i | i | i | i | i
CCOC(=O)c1c(-c2ccccc2)oc2ccc(OCC(O)CNCCN(C)C)cc12 (stereo not given) | -7.6* | i | i | i | i
O=C(NCc1ccc(Cl)cc1)c1cccc(NC(=O)c2ccccc2)c1 | i | i | i | i | i
CCS(=O)(=O)C1=NSC2=NC(=O)/C(=C\c3ccc(OC(=O)c4ccco4)cc3)C(=N)N21 | i | i | 19* | i | i
COc1cc(/C=C2\C(=O)NN(c3ccccc3)C2=O)cc([N+](=O)[O-])c1O | i | i | i | i | i
CC(=O)Nc1ccc(S(=O)(=O)NCc2ccc(C(=O)NCCN3CCCCCC3)cc2)cc1 | i | -9.4* | i | i | i
CC(C)n1nc(C(=O)Nc2nnc(SCc3c(Cl)cccc3Cl)s2)c2ccccc2c1=O | i | -6.2* | i | i | i
Cc1ccc(CNc2ccc3c(c2)OCO3)cc1 | i | i | i | i | 29*
Cc1ccc(N2C(SCC(=O)O)=NC(=Nc3cccc(C)c3)C23CCCC3)cc1 | i | i | i | i | i
Oc1ccccc1N1CCN(c2ncnc3scc(-c4ccccc4)c23)CC1 | -7.4* | i | i | i | i
SMILES | RGS4 pot | MrgX1 antag | MrgX1 allo act | RGS4 block | MrgX1 agonist
Cc1ccc(C)c(N2CCN(C(=O)c3ccc(CS(=O)Cc4ccc(Cl)cc4)o3)CC2)c1 (stereo not given) | -8.5* | i | i | i | i
Cc1ccc(S(N)(=O)=O)cc1NC(=O)c1ccc2c3c(cccc13)CC2 | i | i | i | i | i
O=C(NCc1ccc(F)cc1)c1ccncc1 | i | i | i | i | i
CCN=C1S/C(=C\c2cc(Cl)c(OC)c(OC)c2)C(=O)N1CC | i | i | i | i | i
O=C(Cn1ncn2c(cc3sccc32)c1=O)NC1CCCC1 | i | i | i | i | i
N#Cc1ccc(NC(=O)CNc2cc(S(=O)(=O)N3CCOCC3)ccc2NCC2CCCO2)cc1 (stereo not given) | i | i | 6.6* | i | i
O=C(CN1CCCCCC1)Nc1ccccc1Oc1ccccc1 | -7.2* | i | i | i | i
C=CCOc1ccc(/C=N/NC(=O)c2cc3c(OC)cc(OC)cc3[nH]2)cc1 | -8.1* | i | i | i | i
COc1ccc2c(Cl)c(C(=O)N/N=C/c3ccc4c(c3)OCO4)sc2c1 | i | i | i | i | i
O=C(NCCN1CCOCC1)/C(=C/c1ccco1)NC(=O)c1ccccc1 | i | i | i | i | i
Cc1ccc(S(=O)(=O)c2cc3c(=O)n4ccccc4nc3n(Cc3ccco3)c2=N)cc1C | i | i | i | i | 31*
CC(NS(=O)(=O)c1ccc([N+](=O)[O-])cc1)C(=O)NN (stereo not given) | i | i | i | i | i
CC(C)N1C(=O)S/C(=C/c2ccc(Sc3nc4ccccc4[nH]3)o2)C1=O | i | -7* | i | i | i
COc1c(CC=C(C)C)cc(C2CC(=O)c3c(O)cc(O)cc3O2)cc1CC=C(C)C (stereo not given) | -8.3* | i | i | i | i
COc1ccccc1NC(=O)C1=C(C)Nc2nc(-c3ccc(N(C)C)cc3)nn2C1c1ccncc1 (stereo not given) | . | i | i | . | i
Cc1c(CCOC(=O)c2ccccc2)sc[n+]1Cc1ccccc1 | -10* | i | i | i | i
CC(CNC(=O)c1ccc(OC2CCN(Cc3ccccn3)CC2)cc1)c1ccccc1 (stereo not given) | i | i | i | i | i
Cc1ccc(NC(=O)c2nn(C34CC5CC(CC(C5)C3)C4)cc2[N+](=O)[O-])cc1 | i | -5* | i | i | i
Cc1ccccc1N=C(NOCc1ccc(Cl)cc1Cl)c1nonc1N | -7.3* | i | i | i | i
